We go through two compounds from ChEMBL document CHEMBL4024747, “Design, Synthesis, and Biological Activities of Vibsanin B Derivatives: A New Class of HSP90 C-Terminal Inhibitors” (J Med Chem, 2017).

Structures are written as SMILES. The source made the active and inactive calls. No cut-off for these calls is given here.

The target in series [1] is Heat shock protein HSP 90-beta (Homo sapiens) (UniProt P08238). In words: Binding affinity to human FLAG-tagged HSP90beta middle domain expressed in human 293T cells at 30 uM by Western blot analysis. It is filed as cell-based. The gist of the method:
(§1)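 Flag-tagged full-length HSP90β and its NTD, MD and CTD constructs expressed by transfection in 293T cells; lysates incubated with 30 μM biotin-ViB, captured on streptavidin-agarose beads, bound protein detected by Western blot.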
(In general: Immunoblotting shows a protein as a band on a membrane.)

The target is the same in series [2]. Briefly: Binding affinity to human recombinant His-tagged HSP90beta-CTD expressed in Escherichia coli BL21(DE3) at 80 uM after 2 hrs by Western blot analysis.
Series [3] has the same target. Briefly: Binding affinity to human recombinant His-tagged HSP90beta-CTD expressed in Escherichia coli BL21(DE3) at 80 uM after 2 hrs in presence of ViB-4-OH by Western blot analysis.
Series [4] has the same target. In words: Binding affinity to human FLAG-tagged HSP90beta C-terminal domain expressed in human 293T cells at 30 uM by Western blot analysis. Type of series: cell-based. Summed up: as §1
Series [5] has the same target. In words: Binding affinity to human FLAG-tagged HSP90beta N-terminal domain expressed in human 293T cells at 30 uM by Western blot analysis. Type of series: cell-based. Summed up:
as §1

Series [6] has the same target. Briefly: Binding affinity to human recombinant His-tagged HSP90beta-CTD expressed in Escherichia coli BL21(DE3) at 80 uM after 2 hrs in presence of vibsanin B by Western blot analysis.
For series [7] the target is unchanged. In words: Binding affinity to human recombinant His-tagged HSP90beta-CTD expressed in Escherichia coli BL21(DE3) at 80 uM after 2 hrs in presence of 18-fluro vibsanin B by Western blot analysis.
Series [8] can be described thus: Drug degradation in pH 7.4 PBS at 37 degreeC after 12 hrs by HPLC analysis relative to control. Summed up: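 Solution stability determined by HPLC after incubation in PBS pH 7.4 at 37 °C for 12 h.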
The test system of a further series is HeLa. In words: Antiproliferative activity against human HeLa cells assessed as reduction in cell viability after 48 hrs by MTT assay. Type of series: functional, cell-based. (In general: Tetrazolium dyes change colour on reduction, which living cells bring about.)
Another series concerns A549. In words: Antiproliferative activity against human A549 cells assessed as reduction in cell viability after 48 hrs by MTT assay. Type of series: functional, cell-based. Particulars: A549, 48 h.
Another series concerns SMMC-7721. In words: Antiproliferative activity against human SMMC7721 cells assessed as reduction in cell viability after 48 hrs by MTT assay. Type of series: functional, cell-based. Particulars: SMMC-7721, 48 h.
The subject of a further series is HL-60. In words: Antiproliferative activity against human HL60 cells assessed as reduction in cell viability after 48 hrs by MTT assay. Type of series: functional, cell-based. Particulars: HL-60, 48 h.
In a further series the test system is SK-BR-3. In words: Antiproliferative activity against human SKBR3 cells assessed as reduction in cell viability after 48 hrs by MTT assay. Type of series: functional, cell-based. Particulars: SK-BR-3, 48 h.
A short description of series [9]: Stability of compound in boiling ethyl alcohol by HPLC analysis. Type of series: physicochemical.
Another series has as its system SW480. Briefly: Antiproliferative activity against human SW480 cells assessed as reduction in cell viability after 48 hrs by MTT assay. It is filed as functional, cell-based. Particulars: SW480, 48 h.
The nature of series [10]: Half life of compound in toluene at 60 degreeC by HPLC analysis. Type of series: physicochemical. The gist of the method:
(§2)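 Thermostability in toluene at 110 °C or 60 °C followed by HPLC; half-life estimated.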

The target of series [11] is Heat shock protein HSP 90-beta (Homo sapiens) (UniProt P08238). In words: Inhibition of FITC-geldanamycin binding to human FLAG-tagged HSP90beta N-terminal domain.
For another series, the species on record is Danio rerio. Briefly: Toxicity in 3 days post fertilized zebrafish embryo assessed as changes in embryonic phenotypes at 4 to 16 uM after 12 hrs. Particulars: in vivo.
The next series relates to MCF7. In words: Antiproliferative activity against human MCF7 cells assessed as reduction in cell viability after 48 hrs by MTT assay. Particulars: MCF7, 48 h. Type of series: functional, cell-based.
Series [12] deals with Luciferin 4-monooxygenase (Photinus pyralis) (UniProt P08659). In words: Inhibition of firefly luciferase activity using luciferin substrate at 10 uM after 30 mins by luminescence assay.
Series [13] in a line: Drug metabolism in deionized water assessed as compound decomposition at 100 degreeC after 10 mins by HPLC analysis relative to control. Type of series: physicochemical. Particulars: read-out: Drug metabolism. Summed up:
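Thermostability determined by HPLC after heating in deionized water at 100 °C for 10 min; decomposition recorded in percent.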

The subject of a further series is AGS. Briefly: Antiproliferative activity against human AGS cells assessed as reduction in cell viability after 48 hrs by MTT assay. Type of series: functional, cell-based.
The next series concerns BT-474. Briefly: Antiproliferative activity against human BT474 cells assessed as reduction in cell viability after 48 hrs by MTT assay. Particulars: BT-474, 48 h. Type of series: functional, cell-based.
A short description of series [14]: Half life of compound in toluene at 110 degreeC by HPLC analysis. It is filed as physicochemical. The gist of the method:
as §2

The next series relates to HepG2. Briefly: Antiproliferative activity against human HepG2 cells assessed as reduction in cell viability after 48 hrs by MTT assay. It is filed as functional, cell-based. Particulars: HepG2, 48 h.
The species named for a further series is Oryctolagus cuniculus. In words: Inhibition of HSP90 in rabbit reticulocyte lysate assessed as decrease in HSP90-dependant refolding of firefly luciferase at 10 uM after 30 mins by luciferase gene based assay. The gist of the method: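 Firefly luciferase heat-denatured at 41 °C for 10 min, then added with rabbit reticulocyte lysate to compounds at 10 μM. Renaturation at room temperature for 3 h; luciferin substrate added and luminescence read. Refolding expressed relative to DMSO; novobiocin at 500 μM as reference. Three independent experiments.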

In series [15] the target is Heat shock protein HSP 90-alpha (Homo sapiens) (UniProt P07900). In words: Inhibition of FITC-geldanamycin binding to human FLAG-tagged HSP90alpha N-terminal domain.

Sequence of Heat shock protein HSP 90-beta (Homo sapiens) (P08238 whole entry, the tested form may be a part): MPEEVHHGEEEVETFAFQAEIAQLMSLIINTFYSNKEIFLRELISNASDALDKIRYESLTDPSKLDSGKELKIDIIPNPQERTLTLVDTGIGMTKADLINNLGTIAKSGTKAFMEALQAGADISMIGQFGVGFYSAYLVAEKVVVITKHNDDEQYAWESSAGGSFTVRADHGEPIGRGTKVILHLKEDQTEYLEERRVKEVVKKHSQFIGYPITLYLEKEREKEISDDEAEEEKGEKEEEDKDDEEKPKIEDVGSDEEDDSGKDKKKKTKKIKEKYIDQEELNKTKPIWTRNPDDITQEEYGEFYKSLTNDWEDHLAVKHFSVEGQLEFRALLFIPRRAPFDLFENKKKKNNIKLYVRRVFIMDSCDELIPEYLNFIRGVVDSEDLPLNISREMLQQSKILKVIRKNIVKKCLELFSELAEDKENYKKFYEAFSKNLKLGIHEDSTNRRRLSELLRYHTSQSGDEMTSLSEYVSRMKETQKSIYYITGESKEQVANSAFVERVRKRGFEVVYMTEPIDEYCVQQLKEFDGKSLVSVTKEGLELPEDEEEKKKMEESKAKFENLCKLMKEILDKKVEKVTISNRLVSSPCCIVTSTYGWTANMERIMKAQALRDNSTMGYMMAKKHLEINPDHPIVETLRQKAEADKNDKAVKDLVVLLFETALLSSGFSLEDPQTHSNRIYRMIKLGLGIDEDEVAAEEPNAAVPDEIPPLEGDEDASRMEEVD
Sequence of Luciferin 4-monooxygenase (Photinus pyralis) (P08659 whole entry): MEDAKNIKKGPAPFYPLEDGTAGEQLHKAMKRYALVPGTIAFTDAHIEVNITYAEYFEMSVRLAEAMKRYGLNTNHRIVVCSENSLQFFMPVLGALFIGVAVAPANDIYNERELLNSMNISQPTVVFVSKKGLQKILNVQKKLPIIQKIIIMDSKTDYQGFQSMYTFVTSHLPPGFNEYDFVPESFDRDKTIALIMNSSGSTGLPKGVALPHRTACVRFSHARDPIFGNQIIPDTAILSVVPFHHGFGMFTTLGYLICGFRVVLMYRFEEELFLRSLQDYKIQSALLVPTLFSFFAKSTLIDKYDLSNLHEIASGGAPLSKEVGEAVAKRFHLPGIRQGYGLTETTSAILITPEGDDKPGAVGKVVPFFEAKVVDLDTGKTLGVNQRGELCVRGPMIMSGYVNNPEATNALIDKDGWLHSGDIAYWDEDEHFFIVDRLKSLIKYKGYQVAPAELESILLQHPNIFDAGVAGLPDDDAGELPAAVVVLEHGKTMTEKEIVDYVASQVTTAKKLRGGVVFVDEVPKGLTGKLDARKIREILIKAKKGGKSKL

As for `CC(C)=CCC[C@]1(C)/C=C/[C@@H](OC(=O)C=C(C)C)[C@](C)(O)/C=C/C(=O)/C(COC(=O)CNCc2cn(CCOCCOCCOC(=O)CCCC[C@@H]3SC[C@@H]4NC(=O)N[C@@H]43)nn2)=C\C1`, the result in series [1], in series [2], in [3] and in series [4] was Active. Further, the result in series [5], in series [6] and in series [7] was inactive.

What is called IC50 is the concentration that inhibits the measured activity by half. Broadly, the half-life is the time in which the quantity being followed falls by half. Read a low half-life as fast loss. In series [8], `CC(C)=CCC[C@]1(C)/C=C/[C@@H](OC(=O)C=C(C)C)[C@](C)(O)/C=C/C(=O)/C(CO)=C\C1` [VIBSANIN B] had a Drug degradation of 4.92%. Further, the IC50 in the series with HeLa worked out at 2.48 µM; in the series with A549, 3.46 µM; in the series with SMMC-7721 it was 3.25 µM; with HL-60, 2.64 µM; in the series with SK-BR-3, 9.19 µM; with SW480, 2.65 µM. For the same compound, the IC50 in the series with MCF7 was found to be 2.85 µM; in the series on AGS, 9.68 µM; in the series with BT-474 it was 4.55 µM; with HepG2, 19.1 µM. The Stability result in series [9] was “Stable”. The values for the half-life in series [10] and in series [14] were 9 min and 5 min, respectively. Further, the inhibition entry in [11], in [12] and in series [15] was “inactive” throughout. Further, the Activity result in the series filed under Danio rerio is “Toxic”. Further, in series [13], the degraded at 10 min is 2.8%. The inhibition result in the series listed under Oryctolagus cuniculus is “Active”.
